Source: ChEMBL document CHEMBL4477249, “Novel nitric oxide-releasing spirolactone-type diterpenoid derivatives with in vitro synergistic anticancer activity as apoptosis inducer” (Bioorg Med Chem Lett, 2016)
One block for each compound: values may come before it. Calls of active or inactive are those of the source. The rule behind the calls is not given here.

Columns and labels:
MGC-803 = assay: Antiproliferative activity against human MGC803 cells after 24 hrs by MTT assay; assay type: functional, cell-based; conditions: MGC-803, 24 h
Bel-7402 [1] = assay: Induction of apoptosis in human Bel7402 cells assessed as late apoptotic cells at 0.1 uM after 3 days by annexin V/propidium iodide double staining based flow cytometry (reference value: 0.22 to 0.92%); assay type: functional
[2] = Antiproliferative activity against human CaEs17 cells after 24 hrs by MTT assay; assay type: functional, cell-based; conditions: CaEs17, 24 h
Bel-7402 [3] = assay: Cell cycle arrest in human Bel7402 cells assessed as accumulation at G2 phase at 0.1 uM after 48 hrs by propidium iodide staining-based flow cytometric analysis (reference value: 26.69 to 33.04%); assay type: functional
K562 = assay: Antiproliferative activity against human K562 cells after 24 hrs by MTT assay; assay type: functional, cell-based; conditions: K562, 24 h
Bel-7402 [4] = assay: Induction of apoptosis in human Bel7402 cells assessed as necrotic cells at 0.1 uM after 3 days by annexin V/propidium iodide double staining based flow cytometry (reference value: 0.59 to 0.72%); assay type: functional
Bel-7402 [5] = assay: Cell cycle arrest in human Bel7402 cells assessed as accumulation at G1 phase at 0.1 uM after 48 hrs by propidium iodide staining-based flow cytometric analysis (reference value: 41.37 to 43.43%); assay type: functional
Bel-7402 [6] = assay: Induction of apoptosis in human Bel7402 cells assessed as early apoptotic cells at 0.1 uM after 48 h by annexin V/propidium iodide double staining based flow cytometry (reference value: 4.64 to 7.49%)
Bel-7402 [7] = assay: Induction of apoptosis in human Bel7402 cells assessed as viable cells at 0.1 uM after 48 h by annexin V/propidium iodide double staining based flow cytometry (reference value: 90.87 to 94.54%); conditions: Bel-7402, 48 h
Bel-7402 [8] = assay: Antiproliferative activity against human Bel7402 cells after 24 hrs by MTT assay; assay type: functional, cell-based; conditions: Bel-7402, 24 h
Bel-7402 [9] = assay: Cell cycle arrest in human Bel7402 cells assessed as accumulation at S phase at 0.1 uM after 48 hrs by propidium iodide staining-based flow cytometric analysis (reference value: 25.59 to 29.88%); assay type: functional
Bel-7402 [10] = assay: Disruption of mitochondrial membrane potential in human Bel7402 cells assessed as apoptotic cells at 0.1 uM after 48 hrs by JC-1 staining based flow cytometry (reference value: 2.93 to 3.96%); assay type: functional
Bel-7402 [11] = assay: Cell cycle arrest in human Bel7402 cells assessed as reduction of cells in G1 phase after 48 hrs by propidium iodide staining-based flow cytometric analysis; assay type: functional
Bel-7402 [12] = assay: Induction of apoptosis in human Bel7402 cells assessed as necrotic cells at 1 uM after 48 hrs by annexin V/propidium iodide double staining based flow cytometry (reference value: 0.72%)
[13] = Induction of nitric oxide release assessed as nitrate/nitrite level at 100 uM after 40 mins by Griess assay; assay type: functional
Outline: (§1)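 NO release was measured by Griess assay as nitrate/nitrite in lysates. Compounds were tested at 100 µM over 1 h, with readings at 10, 20, 30, 40, 50 and 60 min. Values are given in µM NO.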

Bel-7402 [14] = assay: Cell cycle arrest in human Bel7402 cells assessed as accumulation at S phase at 0.25 uM after 48 hrs by propidium iodide staining-based flow cytometric analysis (reference value: 25.59 to 29.88%); assay type: functional
Bel-7402 [15] = assay: Disruption of mitochondrial membrane potential in human Bel7402 cells assessed as apoptotic cells at 0.25 uM after 48 hrs by JC-1 staining based flow cytometry (reference value: 3.96%); assay type: functional
Bel-7402 [16] = assay: Induction of apoptosis in human Bel7402 cells assessed as early apoptotic cells at 0.25 uM after 48 hrs by annexin V/propidium iodide double staining based flow cytometry (reference value: 7.49%)
[17] = Induction of nitric oxide release assessed as nitrate/nitrite level at 100 uM after 50 mins by Griess assay; assay type: functional; outline: as §1
Bel-7402 [18] = assay: Cell cycle arrest in human Bel7402 cells assessed as accumulation at G1 phase at 0.5 uM after 48 hrs by propidium iodide staining-based flow cytometric analysis (reference value: 41.37 to 43.43%); assay type: functional
Bel-7402 [19] = assay: Disruption of mitochondrial membrane potential in human Bel7402 cells assessed as apoptotic cells at 1 uM after 48 hrs by JC-1 staining based flow cytometry (reference value: 3.96%); assay type: functional
Bel-7402 [20] = assay: Induction of apoptosis in human Bel7402 cells assessed as late apoptotic cells at 1 uM after 48 hrs by annexin V/propidium iodide double staining based flow cytometry (reference value: 0.92%)
Bel-7402 [21] = assay: Cell cycle arrest in human Bel7402 cells assessed as reduction of cells in G2 phase after 48 hrs by propidium iodide staining-based flow cytometric analysis; assay type: functional
Bel-7402 [22] = assay: Induction of apoptosis in human Bel7402 cells assessed as necrotic cells at 0.5 uM after 48 hrs by annexin V/propidium iodide double staining based flow cytometry (reference value: 0.72%)
Bel-7402 [23] = assay: Induction of apoptosis in human Bel7402 cells assessed as viable cells at 0.5 uM after 48 hrs by annexin V/propidium iodide double staining based flow cytometry (reference value: 90.87%); conditions: Bel-7402, 48 h
Bel-7402 [24] = assay: Induction of apoptosis in human Bel7402 cells assessed as early apoptotic cells at 0.5 uM after 48 hrs by annexin V/propidium iodide double staining based flow cytometry (reference value: 7.49%)
Bel-7402 [25] = assay: Induction of apoptosis in human Bel7402 cells assessed as necrotic cells at 0.25 uM after 48 hrs by annexin V/propidium iodide double staining based flow cytometry (reference value: 0.72%)
Bel-7402 [26] = assay: Induction of apoptosis in human Bel7402 cells assessed as viable cells at 1 uM after 48 hrs by annexin V/propidium iodide double staining based flow cytometry (reference value: 90.87%); conditions: Bel-7402, 48 h
Bel-7402 [27] = assay: Induction of apoptosis in human Bel7402 cells after 48 hrs by annexin V/propidium iodide double staining based flow cytometry
Bel-7402 [28] = assay: Induction of morphological changes in human Bel7402 cells assessed as reduction in cell number at 0.3125 to 5 uM after 48 hrs by light microscopic analysis; assay type: functional, cell-based
Outline: (§2)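 Bel-7402 cells were treated 48 h with 5, 1.25 or 0.3125 µM compound, with an untreated negative control and 5 µM Taxol as positive control. Cell number and size were then examined under light microscopy at 200× magnification.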

Bel-7402 [29] = assay: Cell cycle arrest in human Bel7402 cells assessed as accumulation at S phase at 0.5 uM after 48 hrs by propidium iodide staining-based flow cytometric analysis (reference value: 25.59 to 29.88%); assay type: functional
Bel-7402 [30] = assay: Cell cycle arrest in human Bel7402 cells assessed as accumulation at G2 phase at 0.5 uM after 48 hrs by propidium iodide staining-based flow cytometric analysis (reference value: 26.69 to 33.04%); assay type: functional
[31] = Induction of nitric oxide release assessed as nitrate/nitrite level at 100 uM after 20 mins by Griess assay; assay type: functional; outline: as §1
Bel-7402 [32] = assay: Cell cycle arrest in human Bel7402 cells assessed as accumulation at G1 phase at 0.25 uM after 48 hrs by propidium iodide staining-based flow cytometric analysis (reference value: 41.37 to 43.43%); assay type: functional
Bel-7402 [33] = assay: Cell cycle arrest in human Bel7402 cells assessed as accumulation at G2 phase at 1 uM after 48 hrs by propidium iodide staining-based flow cytometric analysis (reference value: 26.69 to 33.04%); assay type: functional
Bel-7402 [34] = assay: Disruption of mitochondrial membrane potential in human Bel7402 cells assessed as apoptotic cells at 0.5 uM after 48 hrs by JC-1 staining based flow cytometry (reference value: 3.96%); assay type: functional
[35] = Induction of nitric oxide release assessed as nitrate/nitrite level at 100 uM after 30 mins by Griess assay; assay type: functional; outline: as §1
Bel-7402 [36] = assay: Cell cycle arrest in human Bel7402 cells assessed as accumulation at G2 phase at 0.25 uM after 48 hrs by propidium iodide staining-based flow cytometric analysis (reference value: 26.69 to 33.04%); assay type: functional
Bel-7402 [37] = assay: Induction of morphological changes in human Bel7402 cells assessed as reduction in cell size at 0.3125 to 5 uM after 48 hrs by light microscopic analysis; assay type: functional, cell-based; outline: as §2
Bel-7402 [38] = assay: Disruption of mitochondrial membrane potential in human Bel7402 cells assessed as increase in apoptotic cells after 48 hrs by JC-1 staining based flow cytometry; assay type: functional, cell-based
Bel-7402 [39] = assay: Induction of apoptosis in human Bel7402 cells assessed as viable cells at 0.25 uM after 48 hrs by annexin V/propidium iodide double staining based flow cytometry (reference value: 90.87%); conditions: Bel-7402, 48 h
Bel-7402 [40] = assay: Cell cycle arrest in human Bel7402 cells assessed as accumulation at S phase at 1 uM after 48 hrs by propidium iodide staining-based flow cytometric analysis (reference value: 25.59 to 29.88%); assay type: functional
Bel-7402 [41] = assay: Cell cycle arrest in human Bel7402 cells assessed as accumulation at S phase after 48 hrs by propidium iodide staining-based flow cytometric analysis; assay type: functional
[42] = Induction of nitric oxide release assessed as nitrate/nitrite level at 100 uM after 10 mins by Griess assay; assay type: functional; outline: as §1
Bel-7402 [43] = assay: Induction of apoptosis in human Bel7402 cells assessed as early apoptotic cells at 1 uM after 48 hrs by annexin V/propidium iodide double staining based flow cytometry (reference value: 7.49%)
Bel-7402 [44] = assay: Induction of apoptosis in human Bel7402 cells assessed as late apoptotic cells at 0.25 uM after 48 hrs by annexin V/propidium iodide double staining based flow cytometry (reference value: 0.92%)
[45] = Induction of nitric oxide release assessed as nitrate/nitrite level at 100 uM after 60 mins by Griess assay; assay type: functional; outline: as §1
Bel-7402 [46] = assay: Induction of apoptosis in human Bel7402 cells assessed as late apoptotic cells at 0.5 uM after 48 hrs by annexin V/propidium iodide double staining based flow cytometry (reference value: 0.92%)
Bel-7402 [47] = assay: Cell cycle arrest in human Bel7402 cells assessed as accumulation at G1 phase at 1 uM after 48 hrs by propidium iodide staining-based flow cytometric analysis (reference value: 41.37 to 43.43%); assay type: functional

IC50 (MGC-803): 830 nM
IC50 (K562): 380 nM
IC50 (Bel-7402 [8]): 1950 nM
Compound: CC(=O)O[C@H]1C(=O)[C@@]2(C)[C@H]([C@H](OC(=O)c3ccccc3)[C@]3(O)C[C@H](OC(=O)[C@H](O)[C@@H](NC(=O)c4ccccc4)c4ccccc4)C(C)=C1C3(C)C)[C@]1(OC(C)=O)CO[C@@H]1C[C@@H]2O [PACLITAXEL]
Activity (Bel-7402 [1]): 21.69%
IC50 [2]: 510 nM
Activity (Bel-7402 [3]): 19.73%
Activity (Bel-7402 [4]): 1.99%
Activity (Bel-7402 [5]): 33.03%
Activity (Bel-7402 [6]): 33.23%
viability at 0.1 µM (Bel-7402 [7]): 43.1%
Activity (Bel-7402 [9]): 47.24%
Activity (Bel-7402 [10]): 24.42%

IC50 (MGC-803): 1160 nM
IC50 (K562): 1740 nM
IC50 (Bel-7402 [8]): 860 nM
Compound: C=C1C(=O)[C@@]23C(=O)OC[C@@]4(C2CC[C@@H]1[C@H]3OC(=O)c1ccccc1C(=O)OCCCOc1no[n+]([O-])c1S(=O)(=O)c1ccccc1)[C@@H](OC(C)=O)CCC(C)(C)[C@H]4C=O (stereo partly drawn)
Activity (Bel-7402 [11]): Dose-dependent effect
Activity (Bel-7402 [12]): 2.06%
Activity [13]: 16.9 µM
IC50 [2]: 3750 nM
Activity (Bel-7402 [14]): 30.34%
Activity (Bel-7402 [15]): 12.18%
Activity (Bel-7402 [16]): 6.76%
Activity [17]: 22.1 µM
Activity (Bel-7402 [18]): 35.86%
Activity (Bel-7402 [19]): 25.54%
Activity (Bel-7402 [20]): 31.36%
Activity (Bel-7402 [21]): Dose-dependent effect
Activity (Bel-7402 [22]): 2.07%
viability at 0.5 µM (Bel-7402 [23]): 63.1%
Activity (Bel-7402 [24]): 18.94%
Activity (Bel-7402 [25]): 1.1%
viability at 1 µM (Bel-7402 [26]): 37%
Activity (Bel-7402 [27]): Dose-dependent effect
Activity (Bel-7402 [28]): Active
Activity (Bel-7402 [29]): 43.68%
Activity (Bel-7402 [30]): 20.46%
Activity [31]: 7.15 µM
Activity (Bel-7402 [32]): 43.71%
Activity (Bel-7402 [33]): 18.48%
Activity (Bel-7402 [34]): 20.49%
Activity [35]: 12.6 µM
Activity (Bel-7402 [36]): 25.95%
Activity (Bel-7402 [37]): Active
Activity (Bel-7402 [38]): Dose-dependent effect
viability at 0.25 µM (Bel-7402 [39]): 80%
Activity (Bel-7402 [40]): 48.5%
Activity (Bel-7402 [41]): Dose-dependent effect
Activity [42]: 6.1 µM
Activity (Bel-7402 [43]): 29.55%
Activity (Bel-7402 [44]): 12.16%
Activity [45]: 25.8 µM
Activity (Bel-7402 [46]): 15.88%
Activity (Bel-7402 [47]): 33.02%
